pIC50: −log10 of the molar value.
Tests used:
[1] = tested on: L1210; assay: Non-protein associated single strand breaks, measured after cell lysis in the absence of proteinase K treatment at 20 uM concentration of the compound; assay type: functional, Mus musculus
Procedure, shortened: (§1)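 L1210 cells were exposed to compound for 1 h and DNA strand breaks were measured by alkaline elution, expressed as rad equivalents. Protein-associated breaks were read after cell lysis plus proteinase K treatment. Non-protein-associated breaks were read after lysis without proteinase K.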

[2] = tested on: L1210; assay: Non-protein associated single strand breaks, measured after cell lysis in the absence of proteinase K treatment at 2 uM concentration of the compound; assay type: functional, Mus musculus
Procedure, shortened: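 L1210 cells exposed to drug for 1 h, then alkaline elution. Cells lysed without proteinase K treatment to score single-strand breaks not bound to protein. Expressed as rad equivalents.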

[3] = tested on: L1210; assay: Protein associated single strand breaks, measured after cell lysis and proteinase K treatment at 2 uM concentration of the compound; assay type: functional, Mus musculus
Procedure, shortened: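 L1210 cells exposed to drug for 1 h, then alkaline elution. Lysis followed by proteinase K treatment to score protein-associated single-strand breaks. Expressed as rad equivalents.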

[4] = tested on: L1210; assay: Concentration that inhibits the proliferation of L1210 cells by 50%; assay type: functional, cell-based; settings: Mus musculus
Procedure, shortened: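 L1210 murine leukemia cells were incubated with drug at various concentrations for 60 min at 37 °C. Colonies were stained with tetrazolium and counted; cloning efficiency is 8-10%. IC50 is the drug concentration in the agar giving 50% fewer colonies.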

[5] = tested on: DNA topoisomerase 1 (Bos taurus); assay: Concentration that produces 50% DNA cleavage mediated by topoisomerase I; neg= negative is no enzyme mediated DNA cleavage at the highest conc tested at 50 uM
[6] = tested on: L1210; assay: Protein associated single strand breaks, measured after cell lysis and proteinase K treatment at 20 uM concentration of the compound; assay type: functional, Mus musculus; procedure, shortened: as §1
[7] = tested on: DNA topoisomerase 1 (Bos taurus); assay: Concentration that produces 50% DNA cleavage mediated by DNA topoisomerase I; neg= negative is no enzyme mediated DNA cleavage at the highest conc tested at 50 uM
[8] = tested on: L1210; assay: Non-protein associated single strand breaks, measured after cell lysis in the absence of proteinase K treatment at 10 uM concentration of the compound; assay type: functional, Mus musculus; procedure, shortened: as §1
[9] = tested on: L1210; assay: Protein associated single strand breaks, measured after cell lysis and proteinase K treatment at 10 uM concentration of the compound; assay type: functional, Mus musculus; procedure, shortened: as §1
[10] = tested on: DNA topoisomerase 1 (Bos taurus); assay: Concentration that produces 50% DNA cleavage mediated by DNA topoisomerase I
[11] = tested on: L1210; assay: Non-protein associated single strand breaks, measured after cell lysis in the absence of proteinase K treatment at 35 uM concentration of the compound; assay type: functional, Mus musculus; procedure, shortened: as §1
[12] = tested on: L1210; assay: Non-protein associated single strand breaks, measured after cell lysis in the absence of proteinase K treatment at 3.5 uM concentration of the compound; assay type: functional, Mus musculus; procedure, shortened: as §1
[13] = tested on: L1210; assay: Protein associated single strand breaks, measured after cell lysis and proteinase K treatment at 35 uM concentration of the compound; assay type: functional, Mus musculus; procedure, shortened: as §1

Row | pIC50 [4] | Compound | CC50 [7] | also measured
1 | 7.03 | C=C1CC(CC)(c2cc3n(c(=O)c2C)Cc2cc4ccccc4nc2-3)OC1=O (configuration not stated) |  | Radiation equivalent [1]: 1360; Radiation equivalent [2]: <100; Radiation equivalent [3]: <100; CC50 [5]: Negative; Radiation equivalent [6]: <100
2 | 6.23 | CC[C@H]1C(=O)OCc2c1cc1n(c2=O)Cc2cc3ccccc3nc2-1 | Negative | 
3 | 5.57 | CC[C@]1(O)c2cc3n(c(=O)c2COC1O)Cc1cc2ccccc2nc1-3 (some centres not stated) | Negative | Radiation equivalent [8]: <100; Radiation equivalent [9]: <100
4 | < 5.23 | O=C1OCc2c1cc1n(c2=O)Cc2cc3ccccc3nc2-1 | Negative | 
5 | < 5.23 | CCC1(O)OCc2c1cc1n(c2=O)Cc2cc3ccccc3nc2-1 (configuration not stated) |  | CC50 [5]: Negative
6 |  | CC[C@@](O)(C(=O)NC(C)C)c1cc2n(c(=O)c1CO)Cc1cc3ccccc3nc1-2 |  | CC50 [10]: 5000 nM
7 | 5.54 | CC[C@@]1(O)C(=O)SCc2c1cc1n(c2=O)Cc2cc3ccccc3nc2-1 |  | CC50 [5]: Negative
8 | < 5.23 | CCC1OC(=O)c2c1cc1n(c2=O)Cc2cc3ccccc3nc2-1 (configuration not stated) | Negative | 
9 | 7.04 | O=c1c2cocc2c(O)c2n1Cc1cc3ccccc3nc1-2 | Negative | Radiation equivalent [11]: 1000; Radiation equivalent [12]: 175; Radiation equivalent [13]: <100

Row | Compound | pIC50 [4] | CC50 [7] | also measured
10 | CC[C@@]1(OC(C)=O)C(=O)OCc2c1cc1n(c2=O)Cc2cc3ccccc3nc2-1 | 6.41 | Negative | 
11 | CC[C@@]1(O)C(=O)OCc2c1cc1n(c2=O)Cc2cc3ccccc3nc2-1 [CAMPTOTHECIN] | 7.85 |  | Radiation equivalent [2]: 240; Radiation equivalent [3]: 342
12 | CC[C@@]1(O)C(=O)NCc2c1cc1n(c2=O)Cc2cc3ccccc3nc2-1 | < 5.70 | Negative | Radiation equivalent [8]: <100; Radiation equivalent [9]: <100
13 | CC[C@@](O)(C(=O)O)c1cc2n(c(=O)c1CO)Cc1cc3ccccc3nc1-2 | 7.85 |  | CC50 [10]: 900 nM

— ChEMBL document CHEMBL1124433 (J Med Chem, 1989)
